# Only some compounds are listed: those with a hit (about 2.9% of all), similar ones and a draw of the others.
# S100A4 MyoIIA: inhibitors of S100A4-myosin IIA peptide binding, primary screen, biochemical, fluorescence polarization, TAMRA-MyoIIA peptide. Protein S100-A4 (Homo sapiens), P26447. inhibition, % at 10.7 µM. 0.14% of 360,000 active;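 active = mean inhibition of at least 70% across replicates, with every replicate also reaching that level; inconclusive = mean inhibition reaches 70% but some replicates fall short; inactive = mean inhibition below 70%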
# Target sequence (P26447 whole entry, looked up): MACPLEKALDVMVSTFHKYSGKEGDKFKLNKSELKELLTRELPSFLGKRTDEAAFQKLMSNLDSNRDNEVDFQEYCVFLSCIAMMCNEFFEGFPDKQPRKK
#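 System – human S100A4 monomer protein, biochemical binding assay · Buffer or medium – Calcium-containing HEPES buffer, pH 7.2 · Timing – 5 min between mix addition and reading · Also added – TAMRA-labelled myosin IIA heavy-chain peptide probe, 5 nM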
# DENV2 CPE rescue: inhibitors of DENV2 cytopathic effect, primary screen, cell-based, plate reader, single concentration; DENV2-infected cells, cytopathic effect rescue; AID 651640, 2012; 1.7% of 350,000 active; CPE inhibition, % at 9.99 µM; in the data active = CPE inhibition above about 20%, passing the limit was not always enough; inconclusive = no clear call, values can overlap the other calls; tested in BHK-21 cells
# SIRT5 block: SIRT5 desuccinylase inhibitors, primary screen, biochemical, fluorescence imaging, single point, set 5; NAD-dependent protein deacylase sirtuin-5, mitochondrial (Homo sapiens), Q9NXA8; Purified SirT5, succinyl-peptide AMC, trypsin-coupled fluorescence; inhibition, % at 15 µM; 1.1% of 330,000 active; AID 652115, 2013; in the data active = inhibition above about 15%; inconclusive = no clear call, values can overlap the other calls
# Target sequence (Q9NXA8 whole entry, looked up): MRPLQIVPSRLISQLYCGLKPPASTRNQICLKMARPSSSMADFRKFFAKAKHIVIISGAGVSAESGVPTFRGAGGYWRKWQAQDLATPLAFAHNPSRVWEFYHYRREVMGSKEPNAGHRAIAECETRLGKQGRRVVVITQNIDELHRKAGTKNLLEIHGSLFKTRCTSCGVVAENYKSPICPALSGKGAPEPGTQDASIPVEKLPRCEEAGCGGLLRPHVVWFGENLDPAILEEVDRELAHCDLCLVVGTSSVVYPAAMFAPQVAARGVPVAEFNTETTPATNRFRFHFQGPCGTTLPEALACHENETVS
# CAL PDZ FP-1: CAL PDZ peptide-binding inhibitors, primary screen, biochemical, fluorescence polarization, Cer-tagged CAL PDZ, HTS; AID 504414, 2011; inhibition, % at 20 µM; Golgi-associated PDZ and coiled-coil motif-containing protein (Homo sapiens), Q9HD26; 0.02% of 330,000 active; purified CAL PDZ, TMR-peptide fluorescence polarization, 1 h;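 active = highest replicate inhibition of at least 40%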
#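 material = purified tagged CAL PDZ domain construct (CerCALP) | compound dosing = 20 µM, one dose | times = 1 h at RT | measured by = fluorescence polarization from S- and P-plane intensities, G-factor corrected | read-out = inhibition from polarization loss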
# ERAP1 inh: human ERAP1 aminopeptidase inhibitors, primary screen, biochemical, single point, plate reader | recombinant ERAP1, Leu-AMC fluorescence, 60 min | inhibition, % at 10.7 µM | 0.15% of 340,000 active | AID 652197, 2013;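 active = mean replicate inhibition of at least 30%, or all replicates individually reaching that 30% level; inactive = mean below 30% and not every replicate reaching it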
# CAL PDZ FP-2: untagged CAL PDZ binding inhibitors, primary screen, biochemical, fluorescence polarization, HTS | Golgi-associated PDZ and coiled-coil motif-containing protein (Homo sapiens), Q9HD26 | purified CAL PDZ, TMR-peptide fluorescence polarization, 1 h | inhibition, % at 24.9 µM | 0.92% of 300,000 active | AID 602252, 2012;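 active = mean inhibition of at least 30% with at least half of replicates also reaching 30%; inconclusive = no clear call, values can overlap the other calls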
# Numbers stand for hits; 0 = inactive; ? = inconclusive; - = no result given; ! = a repeat was not active.
SMILES,S100A4 MyoIIA,DENV2 CPE rescue,SIRT5 block,CAL PDZ FP-1,ERAP1 inh,CAL PDZ FP-2
Cc1noc(C)c1S(=O)(=O)Nc1ccc2c(c1)C(=O)N([C@H](C)CO)C[C@H](C)[C@H](CN(C)Cc1ccc(Cl)c(Cl)c1)OCCCC[C@@H](C)O2,0,0,0,-,0,-
C[C@H](CO)N1C[C@H](C)[C@@H](CN(C)Cc2ccccc2)Oc2c(NS(C)(=O)=O)cccc2C1=O,0,39!,0,-,0,-
O=C(COC(=O)Cc1c(F)cccc1Cl)NC(=O)c1ccccc1,0,0,0,0,0,50
COC(=O)c1cc(S(=O)(=O)NCc2ccc(Br)cc2)c[nH]1,0,0,22,0,0,0
C[C@H](CO)N1C[C@H](C)[C@H](CN(C)C(=O)Nc2ccc(F)cc2)Oc2c(NS(=O)(=O)c3cn(C)cn3)cccc2C1=O,0,0,0,-,0,-
Cc1cnc(C(=O)OCC(=O)C23CC4CC(CC(C4)C2)C3)cn1,0,0,17.1,0,0,0
COC(=O)C[C@H]1CC[C@H]2[C@@H](COc3ccc(NC(=O)c4ccccc4OC)cc3C(=O)N2C)O1,0,0,0,-,0,-
COc1ccc2c3c(n(C)c2c1)[C@@H](CO)N(C(=O)CC1CC1)CC31CN(Cc2nccs2)C1,0,0,0,-,0,-
C[C@@H]1CN([C@@H](C)CO)C(=O)Cc2cc(NC(=O)CCCCCC(=O)Nc3ccccc3N)ccc2O[C@H]1CN(C)Cc1ccc(C(F)(F)F)cc1,0,50,0,-,0,-
Cc1ccc(SCC(=O)OC(C)C(=O)NCc2ccccc2)cc1 (centres undefined),0,64,0,0,0,0
COC(=O)c1ccc(CN2CCN(CCC(C)C)C(CCO)C2)cc1 (centres undefined),0,0,0,0,0,0
Cc1c(/C=N/NC(=O)CNc2ccccc2)c2ccccn2c1C(=O)c1ccncc1,0,35,0,0,0,0
C[C@@H]1CN([C@H](C)CO)C(=O)c2cc(NS(=O)(=O)c3cccs3)ccc2O[C@@H](C)CCCCO[C@H]1CN(C)Cc1ccc2c(c1)OCO2,-,55,-,-,-,-
CCC(=O)N1C[C@@H](C)[C@@H](OC)CN(C)C(=O)c2cc(NS(=O)(=O)CC)ccc2OC[C@H]1C,0,0,0,-,0,-
CCOC(=O)c1sc(N(Cc2ccccc2)C(=O)CCl)nc1C,0,0,0,0,0,0
Cc1cc2nc(CSc3ccccc3)cc(=O)n2[nH]1,0,0,29,0,0,0
CC(NC(=S)NC(=O)c1ccccc1Br)c1ccccc1 (centres undefined),0,0,0,-,0,77
O=C(CN1C(=O)NC(c2ccc(F)cc2)C1=O)NC1CCCCC1 (centres undefined),-,-,-,0,-,88
CCC(=O)N1CC2(C1)CN(C(C)=O)[C@@H](CO)c1[nH]c3cc(OC)ccc3c12,0,0,-,-,0,-
COc1ccc(CN(C)C[C@H]2Oc3ccc(NS(=O)(=O)c4ccc(OC)cc4)cc3C(=O)N([C@H](C)CO)C[C@H]2C)cc1,0,0,0,-,0,-
CCOc1ccccc1CNC(=O)c1cc2oc3ccccc3c2n1C,-,-,-,0,-,0
COc1ccccc1-c1ccccc1[C@H]1[C@@H](CO)N(C(=O)C2CCC2)[C@H]1C#N,0,0,0,-,0,-
Cc1ccc2[nH]c(-c3ccccc3)cc(=O)c2c1,0,111,-,0,-,0
C[C@H]1CN([C@@H](C)CO)C(=O)c2ccccc2-c2ccccc2CO[C@H]1CN(C)Cc1ccc(Oc2ccccc2)cc1,0,0,0,-,0,-
O=C(c1cccs1)c1coc2ccc(O)c(CN3CCOCC3)c12,0,-,29,0,0,0
SMILES,S100A4 MyoIIA,DENV2 CPE rescue,SIRT5 block,CAL PDZ FP-1,ERAP1 inh,CAL PDZ FP-2
CC(=O)Nc1ccc(C(=O)CN2C(=O)NC3(CCCCCC3)C2=O)c(F)c1,0,0,-,0,0,0
COc1cc(C(=O)NC(=S)Nc2ccc(Cl)c(C(=O)O)c2)cc(OC)c1OC,0,-,0,-,0,39.5
CCC(=O)N1[C@@H]2c3ccc(C4=CCCC4)c(=O)n3C[C@@H]2[C@@H](CO)[C@@H]1C(=O)NCc1ccc(F)cc1,0,0,0,-,0,-
COC(=O)[C@H]1CN(C(=O)c2ccccc2)C(=O)N1,0,25,-,0,0,0
O=C1OC2(CCCCC2)OC(=O)C1=CNc1nc2ccccc2s1,-,-,-,0,-,51.9
C[C@@H]1CN([C@@H](C)CO)S(=O)(=O)c2ccc(C#C[C@@H](C)O)cc2O[C@@H]1CN(C)Cc1ccccc1,0,0,0,-,0,-
COc1ccc(NC(=O)Nc2ccc3c(c2)C(=O)N([C@H](C)CO)C[C@H](C)[C@H](CN(C)C(=O)NC(C)C)OCCCC[C@H](C)O3)cc1,0,33,0,-,0,-
COC(=O)c1cc(-c2c(-c3cc(OC)c(OC)c(OC)c3)noc2C)cc([N+](=O)[O-])c1,0,21,0,0,0,0
O=C(Nc1ccnn1C1CCN(C(=O)c2cccc(C(F)(F)F)c2)CC1)C1CC1,0,0,0,0,0,0
Cc1ccc2c(c1)c1ncnc(N3CCOCC3)c1n2C,-,-,-,0,-,42
CC(C)c1cn(CC[C@@H]2CC[C@H](NC(=O)C3CC3)[C@H](CO)O2)nn1,0,0,0,-,0,-
CCCNC(=O)N(C)C[C@@H]1Oc2ncc(Br)cc2C(=O)N([C@@H](C)CO)C[C@@H]1C,0,0,0,-,0,-
COc1ccc(OC)c(/C=N/NC(=O)c2cc[n+](CC(=O)c3ccccc3)cc2)c1,0,0,0,0,37,0
CCOC(=O)c1sc(-c2ccc(Cl)cc2Cl)nc1O,0,0,0,0,0,49
COCCNC(=O)C[C@@H]1C[C@H]2c3cc(NC(=O)Nc4ccc(OC)cc4)ccc3O[C@H]2[C@@H](CO)O1,0,114,0,-,0,-

# Screens (PubChem BioAssay)
